Results as given in publication PMC4475452 (Chemistry & biology, 2015).

Key:
Format in all cases: cell-based
[1] = test system: Ramos cells; assay: PARP cleavage by immunoblot; details: 48 hours, 0.1 µM
[2] = test system: BRD2; assay: BRD2 protein degradation by immunoblot; details: Supp Figure 3
[3] = test system: BRD3; assay: BRD3 protein degradation by immunoblot; details: Supp Figure 3
[4] = test system: BL cell lines; assay: Caspase-Glo 3/7 apoptosis induction assay in BL cell lines; details: 24 hour treatment, four BL cell lines; ARV-825 0.1 µM, JQ1 1.0 µM, OTX015 1.0 µM
How it was run: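 Four Burkitt lymphoma lines (Namalwa, Ramos, CA-46, DAUDI; from ATCC, maintained as instructed) were exposed for 24 hours to test compounds at 0.1 or 1.0 µM. Puromycin served as the apoptosis-induction positive control. Caspase 3/7 activity was read by luminescent Caspase-Glo 3/7 assay following the manufacturer's protocol.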

[5] = test system: SLC19A1; assay: SLC19A1 expression by RT-qPCR in Namalwa cells; details: for Time for SLC19A1 to recover to control treatment level post compound removal: 24 hours treatment (1.0 µM), qPCR
[6] = test system: BL cell lines; assay: Proliferation by CellTiter-Glo assay in BL cell lines; details: 72 hours; for Effect on proliferation: BL cell lines, CTG assay
How it was run: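 Burkitt lymphoma cells were seeded at 50000 per 100 µl in 96-well plates and given increasing concentrations of test compound. After 72 hours, CellTiter-Glo reagent was added and luminescence was read. Relative growth was calculated against DMSO-treated control cells.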

[7] = test system: c-MYC; assay: c-MYC protein level by immunoblot in BL cell lines; details: for c-MYC level suppression: overnight treatment with increasing doses, BL cells, immunoblot; for c-MYC level upon withdrawal of compound from culture media: 1.0 µM for 24 hours, then removal, Namalwa and Ramos cells; for Time for c-MYC to recover to control level after compound removal: Namalwa cells, 24 hrs treatment (1.0 µM), three washes
[8] = molecular target: BRD4 (Homo sapiens, UniProt O60885); assay: BRD4 protein level by immunoblot in BL cell lines

Compound	Apoptosis (PARP cleavage) [1]	BRD2 degradation [2]	BRD3 degradation [3]	Caspases 3/7 activity [4]	SLC19A1 suppression ([5]; compared with JQ1 and OTX015)	Proliferation suppression in presence of excessive pomalidomide ([6]; ARV-825 0.01 or 0.1 µM with pomalidomide 1.0 or 10.0 µM)	Effect on proliferation [6]	c-MYC level suppression [7]	Time for SLC19A1 to recover to control treatment level post compound removal [5]	c-MYC level upon withdrawal of compound from culture media [7]	Time for c-MYC to recover to control level after compound removal [7]	Effect on BRD4 protein level [8]
Cc1sc2c(c1C)C(c1ccc(Cl)cc1)=N[C@@H](CC(=O)Nc1ccc(OCCOCCOCCOCCNc3cccc4c3C(=O)N(C3CCC(=O)NC3=O)C4=O)cc1)c1nnc(C)n1-2 (some centres unmarked) [ARV-825]	significant apoptosis	can be degraded	can be degraded	increased caspases 3/7 activity	suppressed more substantially	rescued the proliferation suppression effect	more pronounced suppression of proliferation than both JQ1 and OTX015	more pronounced downregulation of c-MYC	–	–	–	–
Cc1sc2c(c1C)C(c1ccc(Cl)cc1)=N[C@@H](CC(=O)OC(C)(C)C)c1nnc(C)n1-2 [JQ1]	–	–	–	not with high dose of JQ1 and OTX015	–	–	–	unable to suppress c-MYC levels fully	6 h	rapidly restored to normal	4 h	–
Cc1sc2c(c1C)C(c1ccc(Cl)cc1)=N[C@@H](CC(=O)Nc1ccc(O)cc1)c1nnc(C)n1-2 [OTX015]	–	–	–	not with high dose of JQ1 and OTX015	–	–	–	unable to suppress c-MYC levels fully	6 h	rapidly restored to normal	4 h	–
Nc1cccc2c1C(=O)N(C1CCC(=O)NC1=O)C2=O (centres unmarked) [pomalidomide]	–	–	–	–	–	–	didn’t show any significant effects	–	–	–	–	no impact on BRD4 protein levels
